Experimental data reported in ChEMBL document CHEMBL1250448, “Inhibitor hijacking of Akt activation” (Nat Chem Biol, 2009).

Experiments:
[1] = target: ALK tyrosine kinase receptor (Homo sapiens) (UniProt Q9UM73); test: Inhibition of ALK at 1 uM in presence of 10 uM ATP by Select Screen kinase assay relative to untreated control
In short: (§1)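 Single-point screen at 1 μM against a panel of 220 purified kinases, run by Invitrogen staff as a SelectScreen profiling service. Read-out is percent inhibition of kinase activity.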

[2] = target: T1, Serine/threonine-protein kinase Sgk3 (Homo sapiens) (UniProt Q96BR1); test: Inhibition of SGKL at 1 uM in presence of 10 uM ATP by Select Screen kinase assay relative to untreated control
T1 sequence (whole entry): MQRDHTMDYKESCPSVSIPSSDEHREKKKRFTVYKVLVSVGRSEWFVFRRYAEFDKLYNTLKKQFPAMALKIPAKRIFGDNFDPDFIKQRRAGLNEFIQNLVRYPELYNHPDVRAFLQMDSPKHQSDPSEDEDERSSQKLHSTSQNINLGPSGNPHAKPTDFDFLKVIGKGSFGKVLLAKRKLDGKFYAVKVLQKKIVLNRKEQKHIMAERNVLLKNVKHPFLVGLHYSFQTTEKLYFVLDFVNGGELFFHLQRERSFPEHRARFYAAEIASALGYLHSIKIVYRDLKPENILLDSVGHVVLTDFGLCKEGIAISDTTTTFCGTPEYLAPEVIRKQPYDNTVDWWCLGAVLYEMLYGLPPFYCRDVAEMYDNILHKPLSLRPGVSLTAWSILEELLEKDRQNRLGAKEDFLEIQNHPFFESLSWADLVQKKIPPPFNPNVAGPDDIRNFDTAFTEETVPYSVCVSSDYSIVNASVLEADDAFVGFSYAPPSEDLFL
In short: (§2)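 Commercial SelectScreen profiling panel of 220 purified kinases. Each kinase was tested at a single inhibitor concentration of 1 μM, and activity was expressed as percent inhibition.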

[3] = target: Dual specificity tyrosine-phosphorylation-regulated kinase 1A (Homo sapiens) (UniProt Q13627); test: Inhibition of DYRK1A at 1 uM in presence of 10 uM ATP by Select Screen kinase assay relative to untreated control; in short: as §1
[4] = target: Tyrosine-protein kinase Fes/Fps (Homo sapiens) (UniProt P07332); test: Inhibition of FES at 1 uM in presence of 10 uM ATP by Select Screen kinase assay relative to untreated control; in short: as §1
Chain of Tyrosine-protein kinase Fes/Fps (Homo sapiens) (P07332 whole entry): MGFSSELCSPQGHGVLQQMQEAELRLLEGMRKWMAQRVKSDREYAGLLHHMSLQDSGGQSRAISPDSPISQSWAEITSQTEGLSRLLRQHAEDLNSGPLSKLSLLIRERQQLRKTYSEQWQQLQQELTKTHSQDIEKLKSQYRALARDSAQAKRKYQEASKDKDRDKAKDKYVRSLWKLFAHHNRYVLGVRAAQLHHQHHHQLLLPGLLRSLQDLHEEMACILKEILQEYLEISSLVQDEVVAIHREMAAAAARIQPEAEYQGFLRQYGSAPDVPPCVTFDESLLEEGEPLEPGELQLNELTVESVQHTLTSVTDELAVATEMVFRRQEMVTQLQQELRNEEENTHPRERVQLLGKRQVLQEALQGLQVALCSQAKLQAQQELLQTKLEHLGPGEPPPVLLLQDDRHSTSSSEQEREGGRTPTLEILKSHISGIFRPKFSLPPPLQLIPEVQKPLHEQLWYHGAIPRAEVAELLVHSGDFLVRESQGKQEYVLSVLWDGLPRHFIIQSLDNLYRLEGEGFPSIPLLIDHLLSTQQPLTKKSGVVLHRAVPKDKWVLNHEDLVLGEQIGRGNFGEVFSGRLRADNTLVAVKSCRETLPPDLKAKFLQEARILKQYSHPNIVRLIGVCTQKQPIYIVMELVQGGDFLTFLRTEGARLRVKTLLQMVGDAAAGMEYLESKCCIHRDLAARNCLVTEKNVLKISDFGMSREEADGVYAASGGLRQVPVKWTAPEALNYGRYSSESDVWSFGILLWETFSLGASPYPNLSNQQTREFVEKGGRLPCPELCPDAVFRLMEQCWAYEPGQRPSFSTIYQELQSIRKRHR

[5] = target: Tyrosine-protein kinase HCK (Homo sapiens) (UniProt P08631); test: Inhibition of HCK at 1 uM in presence of 10 uM ATP by Select Screen kinase assay relative to untreated control
Chain of Tyrosine-protein kinase HCK (Homo sapiens) (P08631 2-526 limits assumed): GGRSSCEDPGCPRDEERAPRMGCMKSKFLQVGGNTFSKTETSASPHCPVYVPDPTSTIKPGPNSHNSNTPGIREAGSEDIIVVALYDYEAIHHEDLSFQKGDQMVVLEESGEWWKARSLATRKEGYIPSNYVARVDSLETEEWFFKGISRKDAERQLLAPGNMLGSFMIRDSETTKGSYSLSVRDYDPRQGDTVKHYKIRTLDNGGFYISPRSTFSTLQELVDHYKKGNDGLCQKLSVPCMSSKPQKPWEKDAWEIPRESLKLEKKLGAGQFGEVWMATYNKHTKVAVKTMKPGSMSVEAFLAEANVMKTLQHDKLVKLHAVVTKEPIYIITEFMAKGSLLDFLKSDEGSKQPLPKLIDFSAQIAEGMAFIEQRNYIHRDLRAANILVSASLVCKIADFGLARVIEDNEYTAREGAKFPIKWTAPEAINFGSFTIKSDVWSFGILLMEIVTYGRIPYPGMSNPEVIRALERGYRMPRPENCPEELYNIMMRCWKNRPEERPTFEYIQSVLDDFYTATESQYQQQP
In short: (§3)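 Single-concentration profiling at 1 μM against a panel of 220 purified kinases, run as an outsourced SelectScreen kinase profiling service. Activity is expressed as percent inhibition.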

[6] = target: Insulin-like growth factor 1 receptor (Homo sapiens) (UniProt P08069); test: Inhibition of IGF1R at 1 uM in presence of 10 uM ATP by Select Screen kinase assay relative to untreated control; in short: as §3
[7] = target: Mitogen-activated protein kinase kinase kinase 8 (Homo sapiens) (UniProt P41279); test: Inhibition of MAP3K8 at 1 uM in presence of 100 uM ATP by Select Screen kinase assay relative to untreated control; in short: as §3
Chain of Mitogen-activated protein kinase kinase kinase 8 (Homo sapiens) (P41279 whole entry): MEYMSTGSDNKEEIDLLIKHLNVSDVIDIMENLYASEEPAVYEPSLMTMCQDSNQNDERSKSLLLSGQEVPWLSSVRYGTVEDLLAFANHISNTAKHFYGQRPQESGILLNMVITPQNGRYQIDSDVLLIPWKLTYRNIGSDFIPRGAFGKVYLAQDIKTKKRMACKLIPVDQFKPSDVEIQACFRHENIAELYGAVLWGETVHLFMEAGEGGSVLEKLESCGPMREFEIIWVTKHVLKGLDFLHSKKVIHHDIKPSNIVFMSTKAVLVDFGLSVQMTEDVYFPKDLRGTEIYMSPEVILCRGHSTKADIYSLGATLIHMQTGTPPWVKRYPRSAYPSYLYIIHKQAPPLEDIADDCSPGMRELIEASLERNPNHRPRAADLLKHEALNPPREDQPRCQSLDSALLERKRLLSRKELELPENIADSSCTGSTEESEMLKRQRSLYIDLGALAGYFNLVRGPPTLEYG

[8] = target: Serine/threonine-protein kinase MARK2 (Homo sapiens) (UniProt Q7KZI7); test: Inhibition of MARK2 at 1 uM in presence of 10 uM ATP by Select Screen kinase assay relative to untreated control; in short: as §3
Chain of Serine/threonine-protein kinase MARK2 (Homo sapiens) (Q7KZI7 whole entry): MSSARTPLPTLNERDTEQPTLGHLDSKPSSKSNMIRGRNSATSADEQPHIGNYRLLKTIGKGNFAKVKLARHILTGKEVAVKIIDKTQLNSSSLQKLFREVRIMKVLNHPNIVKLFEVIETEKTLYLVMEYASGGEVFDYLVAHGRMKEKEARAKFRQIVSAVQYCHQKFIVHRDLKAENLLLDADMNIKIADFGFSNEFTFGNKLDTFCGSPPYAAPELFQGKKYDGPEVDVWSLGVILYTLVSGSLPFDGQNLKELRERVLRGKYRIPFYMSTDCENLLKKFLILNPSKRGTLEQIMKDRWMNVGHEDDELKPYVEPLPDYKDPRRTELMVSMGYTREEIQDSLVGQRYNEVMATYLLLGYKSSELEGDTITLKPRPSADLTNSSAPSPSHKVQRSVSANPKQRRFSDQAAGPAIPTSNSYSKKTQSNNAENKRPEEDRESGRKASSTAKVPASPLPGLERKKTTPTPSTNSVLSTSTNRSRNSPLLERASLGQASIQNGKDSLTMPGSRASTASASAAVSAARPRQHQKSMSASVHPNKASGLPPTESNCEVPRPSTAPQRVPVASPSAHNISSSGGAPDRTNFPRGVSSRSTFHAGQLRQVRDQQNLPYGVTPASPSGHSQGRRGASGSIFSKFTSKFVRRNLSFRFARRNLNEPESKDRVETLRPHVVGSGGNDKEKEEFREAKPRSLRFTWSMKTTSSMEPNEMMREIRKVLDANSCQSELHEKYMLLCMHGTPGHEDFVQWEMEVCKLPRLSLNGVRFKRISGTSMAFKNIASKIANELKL

[9] = target: T2, Megakaryocyte-associated tyrosine-protein kinase (Homo sapiens) (UniProt P42679); test: Inhibition of MATK at 1 uM in presence of 10 uM ATP by Select Screen kinase assay relative to untreated control; in short: as §3
T2 sequence (whole entry): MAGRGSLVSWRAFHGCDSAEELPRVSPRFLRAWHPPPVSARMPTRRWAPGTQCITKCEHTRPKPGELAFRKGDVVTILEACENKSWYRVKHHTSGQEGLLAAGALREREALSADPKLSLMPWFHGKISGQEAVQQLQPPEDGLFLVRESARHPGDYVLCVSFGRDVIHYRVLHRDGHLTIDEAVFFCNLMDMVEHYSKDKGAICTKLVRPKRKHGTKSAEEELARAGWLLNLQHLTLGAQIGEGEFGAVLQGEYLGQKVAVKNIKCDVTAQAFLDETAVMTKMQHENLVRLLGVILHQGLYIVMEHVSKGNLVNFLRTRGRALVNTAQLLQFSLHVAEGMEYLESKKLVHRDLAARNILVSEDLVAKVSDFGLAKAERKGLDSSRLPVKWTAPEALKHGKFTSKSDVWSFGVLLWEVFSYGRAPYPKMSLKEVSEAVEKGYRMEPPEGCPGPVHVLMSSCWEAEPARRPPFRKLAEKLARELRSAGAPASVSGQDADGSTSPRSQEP

[10] = target: Myosin light chain kinase 2, skeletal/cardiac muscle (Homo sapiens) (UniProt Q9H1R3); test: Inhibition of MYLK2 at 1 uM in presence of 100 uM ATP by Select Screen kinase assay relative to untreated control; in short: as §3
Chain of Myosin light chain kinase 2, skeletal/cardiac muscle (Homo sapiens) (Q9H1R3 whole entry): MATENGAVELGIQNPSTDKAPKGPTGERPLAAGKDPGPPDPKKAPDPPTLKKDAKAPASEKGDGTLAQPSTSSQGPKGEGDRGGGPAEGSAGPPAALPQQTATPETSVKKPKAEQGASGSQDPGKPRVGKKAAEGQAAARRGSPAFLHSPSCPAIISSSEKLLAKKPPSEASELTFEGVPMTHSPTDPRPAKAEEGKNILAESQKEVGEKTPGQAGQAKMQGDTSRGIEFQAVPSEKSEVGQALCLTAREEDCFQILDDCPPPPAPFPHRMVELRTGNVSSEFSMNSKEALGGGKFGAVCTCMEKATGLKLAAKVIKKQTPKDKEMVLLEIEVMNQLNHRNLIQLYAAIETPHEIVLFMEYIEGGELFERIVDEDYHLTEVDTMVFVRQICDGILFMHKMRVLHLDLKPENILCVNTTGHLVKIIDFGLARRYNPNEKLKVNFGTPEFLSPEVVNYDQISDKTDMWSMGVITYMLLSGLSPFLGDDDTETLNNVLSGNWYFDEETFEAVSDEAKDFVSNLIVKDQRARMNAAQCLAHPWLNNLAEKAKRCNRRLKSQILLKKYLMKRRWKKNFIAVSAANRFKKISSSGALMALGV

[11] = target: Serine/threonine-protein kinase PAK 2 (Homo sapiens) (UniProt Q13177); test: Inhibition of PAK2 at 1 uM in presence of 10 uM ATP by Select Screen kinase assay relative to untreated control; in short: as §2
Chain of Serine/threonine-protein kinase PAK 2 (Homo sapiens) (Q13177 whole entry): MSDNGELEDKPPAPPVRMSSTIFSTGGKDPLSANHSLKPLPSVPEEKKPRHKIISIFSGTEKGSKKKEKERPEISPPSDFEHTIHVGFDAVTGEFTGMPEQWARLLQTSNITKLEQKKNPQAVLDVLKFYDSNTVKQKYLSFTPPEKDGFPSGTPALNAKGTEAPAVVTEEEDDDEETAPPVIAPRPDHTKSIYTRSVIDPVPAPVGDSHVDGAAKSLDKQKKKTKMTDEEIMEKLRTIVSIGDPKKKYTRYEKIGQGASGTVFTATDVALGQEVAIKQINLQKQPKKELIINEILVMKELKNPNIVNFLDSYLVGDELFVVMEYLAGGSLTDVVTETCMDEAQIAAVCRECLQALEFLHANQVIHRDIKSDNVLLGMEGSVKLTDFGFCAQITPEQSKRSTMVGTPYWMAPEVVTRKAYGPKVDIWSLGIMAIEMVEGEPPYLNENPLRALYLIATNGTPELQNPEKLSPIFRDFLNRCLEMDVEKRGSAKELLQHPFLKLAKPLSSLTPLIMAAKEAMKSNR

[12] = target: Serine/threonine-protein kinase PAK 5 (Homo sapiens) (UniProt Q9P286); test: Inhibition of PAK7 at 1 uM in presence of 10 uM ATP by Select Screen kinase assay relative to untreated control; in short: as §2
[13] = test system: Platelet-derived growth factor receptor alpha (Homo sapiens), P16234 [D842V]; test: Inhibition of PDGFRalpha D842V mutant at 1 uM in presence of 10 uM ATP by Select Screen kinase assay relative to untreated control; in short: as §2
Chain of Platelet-derived growth factor receptor alpha (Homo sapiens), P16234 [D842V] (P16234 whole entry D842V, canonical isoform): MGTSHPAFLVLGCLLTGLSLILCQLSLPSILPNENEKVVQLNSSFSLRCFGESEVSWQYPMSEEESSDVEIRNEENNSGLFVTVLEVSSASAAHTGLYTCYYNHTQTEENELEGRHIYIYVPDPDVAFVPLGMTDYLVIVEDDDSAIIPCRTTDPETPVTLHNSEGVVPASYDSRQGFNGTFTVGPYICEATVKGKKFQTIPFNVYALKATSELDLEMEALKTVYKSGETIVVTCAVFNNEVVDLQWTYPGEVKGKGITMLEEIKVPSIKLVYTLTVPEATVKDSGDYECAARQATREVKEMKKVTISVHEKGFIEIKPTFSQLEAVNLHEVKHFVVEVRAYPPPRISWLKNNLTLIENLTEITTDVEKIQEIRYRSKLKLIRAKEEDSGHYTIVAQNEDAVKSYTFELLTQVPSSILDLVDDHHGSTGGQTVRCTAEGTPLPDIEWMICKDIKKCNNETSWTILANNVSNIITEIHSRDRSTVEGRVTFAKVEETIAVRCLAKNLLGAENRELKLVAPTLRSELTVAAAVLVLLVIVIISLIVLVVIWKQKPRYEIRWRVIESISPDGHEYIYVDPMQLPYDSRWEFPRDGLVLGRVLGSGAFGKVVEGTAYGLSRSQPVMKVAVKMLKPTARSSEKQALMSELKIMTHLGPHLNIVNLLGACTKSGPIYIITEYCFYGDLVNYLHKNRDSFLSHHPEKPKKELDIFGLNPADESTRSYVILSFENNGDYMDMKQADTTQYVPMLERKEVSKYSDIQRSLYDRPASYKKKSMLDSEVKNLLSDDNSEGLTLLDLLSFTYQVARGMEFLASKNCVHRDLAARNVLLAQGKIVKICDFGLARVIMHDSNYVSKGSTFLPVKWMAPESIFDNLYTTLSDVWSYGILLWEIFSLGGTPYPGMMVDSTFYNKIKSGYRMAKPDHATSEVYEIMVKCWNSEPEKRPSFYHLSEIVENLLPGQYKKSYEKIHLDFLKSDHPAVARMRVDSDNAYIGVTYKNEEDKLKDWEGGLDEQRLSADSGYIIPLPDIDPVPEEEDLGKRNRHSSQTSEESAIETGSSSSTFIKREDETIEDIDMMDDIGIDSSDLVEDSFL

[14] = target: T3, Phosphorylase b kinase gamma catalytic chain, liver/testis isoform (Homo sapiens) (UniProt P15735); test: Inhibition of PHKG2 at 1 uM in presence of 10 uM ATP by Select Screen kinase assay relative to untreated control; in short: as §2
T3 sequence (whole entry): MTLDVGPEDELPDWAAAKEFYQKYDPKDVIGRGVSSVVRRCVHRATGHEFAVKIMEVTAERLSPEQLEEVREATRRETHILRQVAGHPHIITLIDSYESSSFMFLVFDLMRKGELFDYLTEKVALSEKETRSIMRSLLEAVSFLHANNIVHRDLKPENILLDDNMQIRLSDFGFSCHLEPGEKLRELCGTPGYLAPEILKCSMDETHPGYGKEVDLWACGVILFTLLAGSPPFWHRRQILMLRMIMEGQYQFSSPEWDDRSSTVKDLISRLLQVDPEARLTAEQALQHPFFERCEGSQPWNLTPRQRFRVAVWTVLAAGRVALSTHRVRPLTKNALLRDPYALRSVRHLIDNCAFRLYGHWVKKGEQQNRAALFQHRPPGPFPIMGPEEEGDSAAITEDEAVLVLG

[15] = target: Serine/threonine-protein kinase PLK1 (Homo sapiens) (UniProt P53350); test: Inhibition of PLK1 at 1 uM in presence of 10 uM ATP by Select Screen kinase assay relative to untreated control; in short: as §2

| inhibition [1] [%] | inhibition [2] [%] | inhibition [3] [%] | inhibition [4] [%] | inhibition [5] [%] | inhibition [6] [%] | inhibition [7] [%] | inhibition [8] [%] | inhibition [9] [%] | inhibition [10] [%] | inhibition [11] [%] | inhibition [12] [%] | inhibition [13] [%] | inhibition [14] [%] | inhibition [15] [%] | SMILES |
| --- | --- | --- | --- | --- | --- | --- | --- | --- | --- | --- | --- | --- | --- | --- | --- |
| 9 | 12 | 25 | 37 | 9 | 10 | 54 | 93 | 3 | 25 | 5 | 25 | 106 | 28 | 14 | O=C(NCCCNc1nc(Nc2cccc(NC(=O)N3CCCC3)c2)ncc1I)c1cccs1 |
| 10 | 17 | 78 | 16 | 15 | 10 | 17 | 26 | -1 | 12 | 9 | 1 | 2 | 4 | 12 | COc1ccccc1N1CCN(c2ncnc3[nH]nc(Br)c23)CC1 |

| SMILES | inhibition [1] [%] | inhibition [2] [%] | inhibition [3] [%] | inhibition [4] [%] | inhibition [5] [%] | inhibition [6] [%] | inhibition [7] [%] | inhibition [8] [%] | inhibition [9] [%] | inhibition [10] [%] | inhibition [11] [%] | inhibition [12] [%] | inhibition [13] [%] | inhibition [14] [%] | inhibition [15] [%] |
| --- | --- | --- | --- | --- | --- | --- | --- | --- | --- | --- | --- | --- | --- | --- | --- |
| Cc1n[nH]c2ccc(-c3cncc(OC[C@@H](N)Cc4c[nH]c5ccccc45)c3)cc12 | 17 | 78 | 102 | 40 | 8 | 5 | 50 | 68 | -10 | 22 | 55 | 25 | 11 | 11 | 1 |
